Screening results deposited in PubChem by Sanford-Burnham Center for Chemical Genomics.
Shown are actives, neighbours in structure and some others; about 2.4% of the full set was active somewhere.
STEP inh: STEP phosphatase inhibitors, primary screen, biochemical, fluorescence intensity, uHTS; 360,000 tested, 0.25% active; inhibition, % at 20 µM; Tyrosine-protein phosphatase non-receptor type 5 (Homo sapiens), P54829; recombinant STEP, OMFP fluorogenic substrate;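 active means inhibition at 20 µM, scaled per plate between control wells, above about 37%, limit read from the data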;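 further: 0% = DMSO with enzyme and substrate and 100% = substrate only without enzyme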
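Assay system: isolated STEP enzyme. Buffer or medium: pH 6.0 Bis-Tris with DTT and Tween 20. Also added: fluorogenic phosphatase substrate OMFP at 25 µM final. Dosing: 20 µM, 1% DMSO. Timing: 20 min reaction, room temperature, in the dark. Measured by: fluorescence intensity, excitation 480 nm, emission 540 nm. Evaluation: normalized % inhibition.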
NadD inh: inhibitors of S. aureus NadD, primary screen, biochemical, colorimetric, uHTS; Nicotinate-nucleotide adenylyltransferase NadD (Staphylococcus aureus N315); purified NadD enzyme, colorimetric absorbance read-out; inhibition, % at 20 µM; 360,000 tested, 0.78% active; AID 602399, 2012; in the data active means inhibition above about 26%
Scp-1 inhibitor: Scp-1 phosphatase inhibitors, primary screen, biochemical, colorimetric, uHTS. Recombinant Scp1, phosphopeptide, malachite green phosphate absorbance. inhibition, % at 20 µM. 340,000 tested, 0.88% active;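 active means inhibition above about 50% at 20 µM, limit read from the data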;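 further: plate controls were DMSO wells with enzyme for no effect and wells lacking enzyme for full effect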
Target sequence (Q9GZU7 76-261 limits assumed): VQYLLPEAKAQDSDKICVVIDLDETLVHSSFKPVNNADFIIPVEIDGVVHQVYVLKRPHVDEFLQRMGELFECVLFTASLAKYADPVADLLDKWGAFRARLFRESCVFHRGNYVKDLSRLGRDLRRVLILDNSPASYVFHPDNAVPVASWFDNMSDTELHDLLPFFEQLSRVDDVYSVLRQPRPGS
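System: truncated SCP-1 phosphatase (76-261aa); medium: Tris acetate buffer pH 5.5 with MgCl2 and Tween-20; incubation: 45 min room-temperature reaction, 5 min colour, 30 min stabiliser; compound: single 20 µM dose, 1% DMSO; reagent: Phosphorylated 17-residue peptide substrate; read-out: % inhibition at 20 µM; technique: colorimetric free-phosphate detection, absorbance 630 nm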
LMPTP inh: LMPTP phosphatase inhibitors, primary screen, biochemical, fluorescence intensity, uHTS. Low molecular weight phosphotyrosine protein phosphatase (Homo sapiens), P24666. recombinant LMPTP-A, OMFP fluorogenic substrate. inhibition, % at 20 µM. 360,000 tested, 0.22% active. AID 651560, 2012;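 active means compounds that cut the enzyme signal by at least half of the control window in the single-dose screen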;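 further: plate controls were DMSO wells with enzyme plus substrate for no effect and substrate without enzyme for full effect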
Target sequence (P24666 whole entry, looked up): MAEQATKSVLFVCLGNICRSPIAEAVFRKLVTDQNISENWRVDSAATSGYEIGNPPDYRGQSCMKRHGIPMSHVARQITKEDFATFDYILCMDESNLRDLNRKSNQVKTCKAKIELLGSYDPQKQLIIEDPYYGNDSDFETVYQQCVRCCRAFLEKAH
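Buffer or medium: Bis-Tris pH 6.0, DTT, detergent; Assay system: LMPTP-A enzyme; Quantity: 0.625 nM enzyme; Detection: endpoint fluorescence intensity; Times: 50 min dark incubation at room temperature; Controls: substrate-only low control, DMSO enzyme-plus-substrate high control; Doses: single 20 µM dose; Read-out: percent inhibition versus substrate-only and uninhibited controls; Reagent: 400 µM OMFP.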
SUMO1 PPI mod: modulators of SUMO1 protein-protein interactions, primary screen, biochemical, uHTS; Small ubiquitin-related modifier 1 (Homo sapiens), P63165; 360,000 tested, 0.33% active; SUMO1 binding to a labelled peptide, TR-FRET, 1 h; inhibition, % at 20 µM; in the data active means inhibition above about 37%
Target sequence (P63165 whole entry, looked up): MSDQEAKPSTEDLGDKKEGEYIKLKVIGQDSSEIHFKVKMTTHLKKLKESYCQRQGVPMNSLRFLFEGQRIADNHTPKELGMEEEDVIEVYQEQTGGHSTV
DNMT1 inh: human DNMT1 methyltransferase inhibitors, primary screen, biochemical, molecular beacon, fluorescence, HinP1I cleavage, uHTS. AID 588458, 2011. DNA (cytosine-5)-methyltransferase 1 (Homo sapiens), P26358. 360,000 tested, 0.83% active. inhibition (reported as % activation of signal), % at 10 µM; in the data active means inhibition above about 50%
NadD inh conf: inhibitors of S. aureus NadD, confirmation, biochemical, colorimetric, single concentration; purified S. aureus NadD, colorimetric enzyme assay; inhibition, % at 20 µM; 2,000 tested, 13% active; shares compounds with NadD inh; AID 624309, 2012; in the data active means inhibition mostly above about 42%, no sharp cut-off; inactive means mostly below about 42%
Starred values were filed as active, the others as inactive; x = not tested or not shown.

SMILES	STEP inh	NadD inh	Scp-1 inhibitor	LMPTP inh	SUMO1 PPI mod	DNMT1 inh	NadD inh conf
Cc1ccc(Nc2nc(-c3sc(NC(=O)c4ccco4)nc3C)cs2)cc1	-1	33*	2	1	5	-43	41
CCOc1ccc(CCN2C(=O)C(=O)N([C@@H](CC(C)C)CN3CCC[C@H]3CN3C(=O)C(=O)NC[C@@H]3Cc3ccccc3)C[C@@H]2Cc2ccc(O)cc2)cc1	x	35*	x	1	8	x	34
Cn1c(=O)c2[nH]c(NN=Cc3ccc(Br)cc3)nc2n(C)c1=O	1	2	-8	3	2	0	x
O=C(CCCCn1c(=O)c2ccccc2n(CC(=O)Nc2ccccc2)c1=O)NCc1ccco1	-2	3	-3	0	3	-4	x
COc1ccc(NS(=O)(=O)c2ccc(NC(=S)NC(=O)/C=C/c3ccccc3)cc2)nn1	-1	48*	-11	3	30	2	54*
O=C1C2CC(O)CN2C(=S)N1Cc1ccccc1 (stereo unspecified)	-1	-1	-4	0	0	1	x
Cc1cc(C(=O)N/N=C/c2ccc(-c3cccc(Br)c3)o2)n[nH]1	2	5	-5	0	4	28	x
Cc1cc(NC(=O)CSc2nc3c(sc4ccccc43)c(=O)n2CCc2ccccc2)n[nH]1	-4	34*	-2	2	2	44	2
O=C(/C=C/c1cccs1)Nc1cccc(NC(=O)/C=C/c2cccs2)n1	1	32*	16	5	-1	-17	33
O=C(CC1Nc2ccccc2NC1=O)Nc1ccc2c(c1)OCO2 (stereo unspecified)	1	6	3	1	-11	-4	x
O=C(O)c1cccc2c1C(=O)c1ccccc1C2=O	-5	1	3	-1	-26	0	x
O=C(Nc1nnc(S(=O)(=O)N2CCCCCC2)s1)c1ccc(Cl)cc1	1	31*	4	0	-5	0	10
Cc1ccc([N+](=O)[O-])cc1N=Nc1c(C)[nH]n(C(N)=S)c1=O	1	6	-7	0	-23	0	x
CN(C)CCCNCCCCNC(=O)/C=N/O	-2	-5	-12	-13	-2	-8	x
COc1ccc(/C=C\c2nc(O)c([N+](=O)[O-])c(=O)[nH]2)cc1O	0	-3	-3	-2	-2	2	x
CCOc1cc(/C=C2\C(=N)N3N=C(N4CCCCC4)SC3=NC2=O)ccc1OC(=O)c1ccco1	0	24	-6	2	6	9	x
Nc1c(S(=O)(=O)c2cccs2)c2nc3ccccc3nc2n1Cc1ccccc1	0	16	7	1	1	-23	x
Cc1c(C(=O)OCC(O)=C(C#N)c2nc3ccccc3[nH]2)oc2ccc(Br)cc12	-2	37*	5	1	3	15	2
Cc1cc(O)c(-c2cc(C(=O)Nc3sc4c(c3C(=O)NCc3ccco3)CCC4)[nH]n2)cc1C	-2	36*	43	2	1	-6	-1
Nc1nnc(SCC(=O)OCC(=O)Nc2ccc(Br)cc2)s1	-1	-5	1	-1	-3	0	x
COc1ccc([C@@H]2C[C@H]3[C@@H](CN2S(=O)(=O)c2ccccc2)C(=O)C[C@@H](c2ccccc2)N3S(=O)(=O)c2ccc(C)cc2)cc1	-1	12	x	1	1	1	x
Cc1cc(C)cc(NC(=O)Cn2c(=O)oc3cc(S(=O)(=O)N4CC(C)CC(C)C4)ccc32)c1 (stereo unspecified)	-2	36*	-12	3	1	-3	3
Nc1nn2c(-c3ccccc3)cc(=O)[nH]c2c1N=Nc1ccc(O)cc1	11	24	-3	25	4	-25	x
Cc1cc(-c2csc(NC(=O)c3ccc(=O)[nH]c3)n2)c(C)n1Cc1ccccc1	0	48*	-8	4	5	-13	40
O=C1NC[C@H](Cc2ccc(O)cc2)N(C[C@@H]2CCCN2C[C@H](Cc2ccccc2)N2C[C@H](Cc3ccccc3)N(CC3CCCCCC3)C(=O)C2=O)C1=O	x	52*	x	17	4	x	43
SMILES	STEP inh	NadD inh	Scp-1 inhibitor	LMPTP inh	SUMO1 PPI mod	DNMT1 inh	NadD inh conf
CCOc1ccc(OCC)c(S(=O)(=O)NCCOC23CC4CC(CC(C4)C2)C3)c1	2	-8	-18	3	-4	0	x
CC1CCCCN1CCNC(=O)C1CC(=O)N(c2ccc(F)c(Cl)c2)C1 (stereo unspecified)	3	4	-3	-3	-1	1	x
COc1ccc(-c2nn(-c3ccccc3)cc2/C=N/NC(=O)c2cccc(S(=O)(=O)Nc3ccccc3Cl)c2)cc1	-6	42*	-11	4	15	-15	16
CC1=CC(C)(C)n2c(O)c(C3=NC(=S)NC3=O)c3cc(OC(=O)c4cccc5ccccc45)cc1c32	5	55*	6	2	-2	-6	6
Cc1ncc([N+](=O)[O-])n1CC(=O)Nc1ccc(F)c(F)c1	-2	-7	-5	0	-2	-2	x
COc1ccccc1NC(=O)c1sc2ncn(CC(=O)Nc3ccccc3)c(=O)c2c1C	2	30*	15	5	1	10	5
Cc1cnc(C(=O)OCC(=O)Nc2ccc(C)c(S(=O)(=O)N3CCOCC3)c2)cn1	-3	-2	-4	1	1	-3	x
CC1=Nc2nc(N3CCCCC3)c(C#N)c3c4c(nc(c23)N1)N(c1ccc(C(C)C)cc1)C(=O)C4	0	63*	-5	2	16	-6	12
COc1cc(/C=C2\SC(=O)N(c3cccc(Cl)c3)C2=O)cc([N+](=O)[O-])c1O	98*	26*	56*	82*	2	71*	-1
COc1ccc2c(c1)nc(-c1cccc(Br)c1)c(=O)n2C(c1ccccn1)c1nc2ccccc2[nH]1 (stereo unspecified)	-2	46*	x	2	16	-20	32
COc1ccc(-c2cnn(C3CCS(=O)(=O)C3)c2N)cc1 (stereo unspecified)	-1	4	1	-1	1	0	x
Cc1ccc(Cn2c(C(CO)Nc3nc(-c4ccc(Cl)c([N+](=O)[O-])c4)cs3)nc3ccccc32)cc1 (stereo unspecified)	0	51*	6	2	-8	-35	41
